Experimental data from ChEMBL document CHEMBL3526038, “The role of a basolateral transporter in rosuvastatin transport and its interplay with apical breast cancer resistance protein in polarized cell monolayer systems” (Drug Metab Dispos, 2012).
One block for each compound: values may come before it.

Legend:
[1] = Apparent permeability from apical to basolateral side of human Caco2 cells at 2 uM after 60 to 120 mins; assay type: ADME, cell-based; conditions: Caco-2
Summary of the method: (§1)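 Monolayers on collagen-coated polycarbonate Transwells (0.4 μm pores), seeded at 60,000 cells/cm². Caco-2 were used at 21-28 days (TEER > 450 Ω·cm²); BCRP-MDCK at 7-11 days (TEER > 1200 Ω·cm²), stably expressing human ABCG2 R482 under neomycin selection. Rosuvastatin 2 μM in HBSSg pH 7.4 was dosed apically or basolaterally at 37°C. Samples were taken at 60 and 120 min for LC-MS/MS. Papp was determined; ER = Papp B-to-A / Papp A-to-B; triplicate.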

[2] = Apparent permeability from basolateral to apical side of MDCK cells at 2 uM after 60 to 120 mins; assay type: ADME, cell-based, Canis lupus familiaris; conditions: dog; summary of the method: as §1
[3] = tested on: BCRP; assay: Apparent permeability from apical to basolateral side of MDCK cells overexpressing BCRP at 2 uM after 60 to 120 mins; assay type: ADME, cell-based, Canis lupus familiaris; conditions: dog; summary of the method: as §1
[4] = Apparent permeability from basolateral to apical side of human Caco2 cells at 2 uM after 60 to 120 mins; assay type: ADME, cell-based; conditions: Caco-2; summary of the method: as §1
[5] = tested on: BCRP; assay: Apparent permeability from basolateral to apical side of MDCK cells overexpressing BCRP at 2 uM after 60 to 120 mins; assay type: ADME, cell-based, Canis lupus familiaris; conditions: dog; summary of the method: as §1
[6] = tested on: BCRP; assay: Efflux ratio of apparent permeability from basolateral to apical over apical to basolateral side of MDCK cells overexpressing BCRP at 2 uM after 60 to 120 mins; assay type: ADME, cell-based, Canis lupus familiaris; conditions: dog; summary of the method: as §1
[7] = Apparent permeability from apical to basolateral side of MDCK cells at 2 uM after 60 to 120 mins; assay type: ADME, cell-based, Canis lupus familiaris; conditions: dog; summary of the method: as §1
[8] = Efflux ratio of apparent permeability from basolateral to apical over apical to basolateral side of MDCK cells at 2 uM after 60 to 120 mins; assay type: ADME, cell-based, Canis lupus familiaris; conditions: dog; summary of the method: as §1
[9] = Efflux ratio of apparent permeability from basolateral to apical over apical to basolateral side of human Caco2 cells at 2 uM after 60 to 120 mins; assay type: ADME, cell-based; conditions: Caco-2; summary of the method: as §1
[10] = Activity at OSTalpha/OSTbeta in human Caco2 cells assessed as drug transport from basolateral to apical side at 2 uM in presence of rifamycin relative to control; assay type: ADME, cell-based; conditions: caco-2, 2 µM
[11] = Partition coefficient, pKa of the compound; assay type: physicochemical; conditions: octanol/water
[12] = Activity at OSTalpha/OSTbeta in human Caco2 cells assessed as drug transport from basolateral to apical side at 2 uM in presence of taurocholate relative to control; assay type: ADME, cell-based; conditions: caco-2, 2 µM
[13] = Activity at OSTalpha/OSTbeta in human Caco2 cells assessed as drug transport from apical to basolateral side at 50 uM in presence of 10 uM taurolithocholate relative to control; assay type: ADME, cell-based; conditions: caco-2, 50 µM
Summary of the method: (§2)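 Caco-2 monolayers (21-28 days, TEER > 450 Ω·cm²). Rosuvastatin 50 μM was dosed apically with 10 μM atenolol as a low-permeability marker, in HBSSg/MES at pH 5.5. Basolateral buffer was HBSSg/HEPES pH 7.4, with or without tauroolithocholate (10, 50 or 100 μM). Incubated at 37°C. Basolateral samples were taken at 15, 30 and 60 min and measured by LC-MS/MS. Efflux was normalised to BCA protein and expressed as % control; triplicate.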

[14] = Activity at OSTalpha/OSTbeta in human Caco2 cells assessed as drug transport from basolateral to apical side at 2 uM in presence of dehydroepiandrosterone sulfate relative to control; assay type: ADME, cell-based; conditions: caco-2, 2 µM
[15] = Activity at OSTalpha/OSTbeta in human Caco2 cells assessed as drug transport from basolateral to apical side at 2 uM in presence of indomethacin relative to control; assay type: ADME, cell-based; conditions: caco-2, 2 µM
[16] = Activity at OSTalpha/OSTbeta in human Caco2 cells assessed as drug transport from apical to basolateral side at 50 uM in presence of 100 uM taurolithocholate relative to control; assay type: ADME, cell-based; conditions: caco-2, 50 µM; summary of the method: as §2
[17] = Activity at OSTalpha/OSTbeta in human Caco2 cells assessed as drug transport from basolateral to apical side at 2 uM in presence of taurolithocholate relative to control; assay type: ADME, cell-based; conditions: caco-2, 2 µM
[18] = Activity at OSTalpha/OSTbeta in human Caco2 cells assessed as drug transport from basolateral to apical side at 2 uM in presence of spironolactone relative to control; assay type: ADME, cell-based; conditions: caco-2, 2 µM
[19] = Oral bioavailability in human at 40 mg; assay type: ADME, organism-based; conditions: in vivo
[20] = Cmax in healthy human at 20 mg, po; conditions: in vivo
[21] = Activity at OSTalpha/OSTbeta in human Caco2 cells assessed as drug transport from basolateral to apical side at 2 uM in presence of lithocholate acid relative to control; assay type: ADME, cell-based; conditions: caco-2, 2 µM
[22] = Activity at OSTalpha/OSTbeta in human Caco2 cells assessed as drug transport from apical to basolateral side at 50 uM in presence of 50 uM taurolithocholate relative to control; assay type: ADME, cell-based; conditions: caco-2, 50 µM; summary of the method: as §2
[23] = Activity at OSTalpha/OSTbeta in human Caco2 cells assessed as drug transport from basolateral to apical side at 2 uM in presence of estrone 3-sulfate relative to control; assay type: ADME, cell-based; conditions: caco-2, 2 µM
[24] = Activity at OSTalpha/OSTbeta in human Caco2 cells assessed as drug transport from basolateral to apical side at 2 uM in presence of chenodoxycholate relative to control; assay type: ADME, cell-based; conditions: caco-2, 2 µM
[25] = Cellular uptake in human Caco2 cells after 30 mins by Michaelis-Menten equation analysis; assay type: ADME, cell-based, Caco-2
Summary of the method: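 Caco-2 monolayers (21-28 days). Rosuvastatin at various concentrations was dosed basolaterally in HBSSg pH 7.4 and incubated 30 min at 37°C. Apical samples and ice-cold-washed, acetonitrile-lysed cells were analysed by LC-MS/MS. Total uptake was fitted by nonlinear regression to saturable plus nonsaturable components to give Km; mean ± S.D., n = 3.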

[26] = Activity at OSTalpha/OSTbeta in human Caco2 cells assessed as drug transport from basolateral to apical side at 2 uM in presence of bromosulfophthalein relative to control; assay type: ADME, cell-based; conditions: caco-2, 2 µM
[27] = Activity at OSTalpha/OSTbeta in human Caco2 cells assessed as drug transport from basolateral to apical side at 2 uM in presence of digoxin relative to control; assay type: ADME, cell-based; conditions: caco-2, 2 µM
[28] = tested on: Homo sapiens; assay: Total clearance in human at 40 mg, po; assay type: ADME, organism-based; conditions: in vivo
[29] = Activity at OSTalpha/OSTbeta in human Caco2 cells assessed as drug transport from basolateral to apical side at 2 uM in presence of probenecid relative to control; assay type: ADME, cell-based; conditions: caco-2, 2 µM

- Papp A→B at 2 µM [1]: 3.92 ×10⁻⁶ cm/s
- Papp B→A at 2 µM [2]: 13.6 ×10⁻⁶ cm/s
- Papp A→B at 2 µM [3]: 1.31 ×10⁻⁶ cm/s
- Papp B→A at 2 µM [4]: 41.1 ×10⁻⁶ cm/s
- Papp B→A at 2 µM [5]: 45.1 ×10⁻⁶ cm/s
- efflux ratio at 2 µM [6]: 34.5
- Papp A→B at 2 µM [7]: 4.32 ×10⁻⁶ cm/s
- efflux ratio at 2 µM [8]: 3.1
- efflux ratio at 2 µM [9]: 10.5
SMILES: COc1cc2nc(N3CCN(C(=O)c4ccco4)CC3)nc(N)c2cc1OC [PRAZOSIN]

- Papp A→B at 2 µM [1]: 0.25 ×10⁻⁶ cm/s
- Drug transport [10]: 21.4%
- pKa [11]: 4.2
- Drug transport [12]: 29.1%
- Drug transport [13]: 338%
- Drug transport [14]: 38.1%
- Papp B→A at 2 µM [2]: 0.49 ×10⁻⁶ cm/s
- Drug transport [15]: 32.7%
- Drug transport [16]: 359%
- Papp A→B at 2 µM [3]: 0.28 ×10⁻⁶ cm/s
- Drug transport [17]: 30.1%
- Drug transport [18]: 35.1%
- bioavailability [19]: 20%
- Cmax [20]: 6 nM
- Papp B→A at 2 µM [4]: 20.7 ×10⁻⁶ cm/s
- Drug transport [21]: 42.6%
- Papp B→A at 2 µM [5]: 1.63 ×10⁻⁶ cm/s
- Drug transport [22]: 436%
- Drug transport [23]: 28.7%
- Drug transport [24]: 27.9%
- efflux ratio at 2 µM [6]: 5.8
- Km at 0.5 h ([25]; human, Caco-2 cells): 4.21 µM
- Jmax ([25]; human, caco-2, 0.5 h): 24.64 pmol/min/mg
- Drug transport [26]: 23.5%
- Papp A→B at 2 µM [7]: 0.43 ×10⁻⁶ cm/s
- Drug transport [27]: 43.9%
- CL [28]: 70%
- efflux ratio at 2 µM [8]: 1.1
- efflux ratio at 2 µM [9]: 83.2
- Drug transport [29]: 73.8%
SMILES: CC(C)c1nc(N(C)S(C)(=O)=O)nc(-c2ccc(F)cc2)c1/C=C/[C@@H](O)C[C@@H](O)CC(=O)[O-].CC(C)c1nc(N(C)S(C)(=O)=O)nc(-c2ccc(F)cc2)c1/C=C/[C@@H](O)C[C@@H](O)CC(=O)[O-].[Ca+2] [ROSUVASTATIN CALCIUM]
- Kd ([25]; caco-2): 0.9985 µL/min/mg
